The list is not random: actives were taken first. Their share in the collection is about 2.3%.
TRPC6 inh: mouse TRPC6 channel inhibitors, primary screen, cell-based, HEK293, membrane potential dye. ACh-evoked depolarization; active compounds read low. AID 2553, 2010. hit rate 1.1% among 310,000. B-score at 10 µM;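 active = B-score under library mean minus 3 SD, initial fluorescence not abnormally high, positive integrated signal ratio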;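 also: B-score derived from integrated fluorescence ratio over the kinetic read; more negative B-score means stronger inhibition of depolarization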
Target sequence (Q61143 whole entry, looked up): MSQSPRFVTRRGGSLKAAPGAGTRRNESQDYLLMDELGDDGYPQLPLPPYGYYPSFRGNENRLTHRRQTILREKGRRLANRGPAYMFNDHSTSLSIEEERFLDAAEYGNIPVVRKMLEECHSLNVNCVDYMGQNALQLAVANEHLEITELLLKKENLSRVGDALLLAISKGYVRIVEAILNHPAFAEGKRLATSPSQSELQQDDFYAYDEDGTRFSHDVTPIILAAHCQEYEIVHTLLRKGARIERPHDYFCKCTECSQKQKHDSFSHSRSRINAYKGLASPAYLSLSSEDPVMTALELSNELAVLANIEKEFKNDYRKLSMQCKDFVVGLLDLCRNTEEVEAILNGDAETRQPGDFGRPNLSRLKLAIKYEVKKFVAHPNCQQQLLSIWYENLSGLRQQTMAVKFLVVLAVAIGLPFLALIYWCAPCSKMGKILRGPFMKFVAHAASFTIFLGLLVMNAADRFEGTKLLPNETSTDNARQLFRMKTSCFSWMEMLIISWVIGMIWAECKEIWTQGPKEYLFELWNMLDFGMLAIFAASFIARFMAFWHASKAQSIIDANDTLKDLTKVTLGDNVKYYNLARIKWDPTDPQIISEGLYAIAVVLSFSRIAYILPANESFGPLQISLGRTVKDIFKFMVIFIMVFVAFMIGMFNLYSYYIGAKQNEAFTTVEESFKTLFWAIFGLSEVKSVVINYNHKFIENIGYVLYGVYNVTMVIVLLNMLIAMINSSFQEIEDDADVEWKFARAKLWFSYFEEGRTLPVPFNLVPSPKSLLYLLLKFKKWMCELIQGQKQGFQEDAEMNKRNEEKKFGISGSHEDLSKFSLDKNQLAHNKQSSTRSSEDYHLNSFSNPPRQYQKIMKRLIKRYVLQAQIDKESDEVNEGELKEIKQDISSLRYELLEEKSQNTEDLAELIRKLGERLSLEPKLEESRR
TRPC4 block: inhibitors of mouse TRPC4 channel, primary screen, Fluo4 calcium, HEK293 TRPC4beta/mu-opioid cells; DAMGO-evoked Fluo4 calcium flux; active compounds read low; B-score at 10 µM; hit rate 0.39% among 300,000; AID 2247, 2010;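 active = B-score over 3 SD under the library average, no early fluorescence shift, positive overall ratio signal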
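Assay system: HEK293 cells with stable TRPC4beta plus mu-opioid receptor expression. Dosing: single dose. Measured by: Fluo4 Ca2+ flux fluorescence. Also added: DAMGO in two steps, submaximal then maximal. Read-out: B score from integrated Fluo4 fluorescence ratio.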
TRPC4 act: activators of mouse TRPC4 channel, primary screen, Fluo4 calcium, HEK293 TRPC4beta/mu-opioid cells. Fluo4 calcium fluorescence; active compounds read high. AID 2237, 2010. B-score at 10 µM. Short transient receptor potential channel 4 (Mus musculus), Q9QUQ5. hit rate 0.49% among 310,000;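 active = B-score above 5 SD of library B-scores, and initial fluorescence ratio not above library mean plus 5 SD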;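 also: positive B-score marks a calcium rise read as TRPC4 activation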
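System: HEK293 cells stably co-expressing mouse TRPC4beta and mu-opioid receptor; Schedule: Fluo4 dye loading 45 min at room temperature, 110 s recording; Detection: Fluo4 fluorescence, kinetic; Evaluation: B-scored integrated calcium fluorescence ratio; Controls: buffer (low) and maximal DAMGO (high).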
TRPC4 potent: positive allosteric modulators of TRPC4, primary screen, cell-based, mouse TRPC4beta, HEK293 mu-opioid, Fluo-4 calcium; Short transient receptor potential channel 4 (Mus musculus), Q9QUQ5; B-score at 10 µM; AID 2227, 2009; hit rate 0.42% among 310,000; DAMGO EC20, Fluo-4 Ca2+ flux; active compounds read high;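 active = B-score of calcium response area above 5 SD of library B-scores, with initial fluorescence ratio within 5 SD of library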;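 also: B-score of integrated fluorescence ratio over time as area under calcium response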
TRPC6 act: mouse TRPC6 channel activators, primary screen, cell-based, HEK293, membrane potential dye | Short transient receptor potential channel 6 (Mus musculus), Q61143 | HEK293-TRPC6 membrane potential dye fluorescence; active compounds read high | B-score at 10 µM | hit rate 0.13% among 310,000;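 active = B-score of the integrated fluorescence ratio above library mean plus 3 SD, and starting fluorescence ratio within library mean plus 5 SD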;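 also: higher score means more depolarization so channel activation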
* marks the source's active call; other numbers are inactive results; i = inactive.

SMILES	TRPC6 inh	TRPC4 block	TRPC4 act	TRPC4 potent	TRPC6 act
COc1ccc(/C=C(\C#N)c2nc3ccccc3[nH]2)cc1O	i	i	i	i	i
COc1ccccc1-n1cc([C@@H]2C[C@H]3CN(c4ccccc4)C(=O)[C@]34CCCN24)cn1	i	i	i	i	i
Cn1c(-c2cccc3ccccc23)n[nH]c1=S	i	i	102*	i	i
O=C(COc1ccc(Cl)cc1[N+](=O)[O-])NC1CCCCC1	i	i	i	85*	i
CCOc1c(Cl)cc(CNCC(O)c2ccccc2)cc1OC (configuration not stated)	i	-6*	i	i	i
CN(C)c1ccc(C(CC(=O)O)NC(=O)c2ccc(Cl)cc2)cc1 (configuration not stated)	i	i	i	i	i
CCOC(=O)c1cnc2c(Cl)cc(Cl)cc2c1NCCOCCO	i	i	i	i	i
CC(CC(=O)Nc1nnc(C(C)(C)C)s1)c1ccccc1 (configuration not stated)	i	i	i	i	i
O=C(OCC1CCNCC1)c1ccc2c(c1)OCO2	i	i	62*	i	i
CCc1ccc2nc(N(CCCN(C)C)C(=O)c3ccc(S(=O)(=O)N4CCCC4)cc3)sc2c1	i	i	i	i	i
CC(C)c1cc(-c2cc(C(=O)NCc3ccccc3)on2)nc(NCC2CC2)n1	i	i	i	10*	i
COc1ccc(C(CNC(=O)Cc2ccc(-c3ccccc3)cc2)N(C)C)cc1 (configuration not stated)	i	i	202*	i	i
N#Cc1ccc(CN2CCN(CC(=O)NCCc3ccc(Cl)cc3Cl)CC2)cc1	i	i	i	i	i
CCOCC(=O)N1CCN(c2ccccc2OC)CC1	i	i	i	i	i
CCC1CCc2sc(C(=O)NCC(c3ccc(OC)cc3)N3CCCC3)cc2C1 (configuration not stated)	i	i	55*	i	i
Cc1cc(C)c(C(=O)c2ccc(C(=O)N3CCCCC3)cc2)c(C)c1	i	i	i	16*	i
O=C(Nc1cccc(Cl)c1N1CCOCC1)c1ccco1	i	i	i	i	i
Clc1ccc(SCc2cn3ccccc3n2)cc1	i	i	i	i	i
CC(=O)NNC(=S)NC(=O)C(c1ccccc1)c1ccccc1	i	i	i	i	i
COc1ccc(C(=O)NC(=S)NNC(=O)c2c(-c3ccccc3)noc2C)cc1OC	i	i	85*	i	i
Cc1ccc(N2CC(C(=O)NCc3ccccn3)CC2=O)cc1 (configuration not stated)	i	i	i	i	i
CN(CC1CCCN(CCc2ccccc2F)C1)C(=O)c1ccoc1 (configuration not stated)	i	i	i	i	i
COc1cc(OC)c(NS(=O)(=O)c2ccc3c(c2)NC(=O)CO3)cc1Cl	i	i	i	i	i
Cc1ccc(C(O)Cn2nc(C)cc2C)cc1 (configuration not stated)	i	i	i	i	i
COCCN(C(=O)COC(=O)Cc1c[nH]c2ccccc12)c1c(N)n(Cc2ccccc2)c(=O)[nH]c1=O	i	i	i	i	i
SMILES	TRPC6 inh	TRPC4 block	TRPC4 act	TRPC4 potent	TRPC6 act
Cc1ccc(NC(=O)CN(C)C(=O)CNC(=O)c2sc3ccccc3c2Cl)cc1	i	i	i	149*	i
COc1cc2ccccc2c2c1CCCC2=O	i	-6*	i	i	i
CC(C)(C)n1nnnc1C(c1ccc(Cl)cc1)N(Cc1cccnc1)Cc1ccco1 (configuration not stated)	i	i	i	42*	i
COc1ccc(-n2cc(CNCCCN3CCCC3=O)c(-c3ccccc3Cl)n2)cc1	i	i	i	i	i
COc1ccc(/C=N/NC(=O)c2ccc(C)cc2)cc1CN1CCN(c2ccc(F)cc2)CC1	i	i	i	i	i
Cc1ccc2nc(N(CCCN(C)C)C(=O)c3sc4ccccc4c3Cl)sc2c1	i	i	i	10*	i
C#CCNC(=O)C1=C[C@H](C2CCCCC2)C[C@H](OCc2ccc(CO)cc2)O1	i	i	57*	i	i
Cc1nnc(NC(=O)CSc2nnc(NC(=O)C(C)(C)C)s2)s1	i	i	i	i	i
COc1ccc(OC2CCN(S(=O)(=O)c3ccc(F)cc3)CC2)cc1	i	i	i	i	i
O=C(O)c1ccc(CNC(=O)C23CC4CC(CC(C4)C2)C3)cc1	i	i	i	i	i
COCCNC(=O)/C(C#N)=C/C=C/c1ccccc1	i	i	i	i	i
O=c1c2ccccc2[nH]c(=S)n1Cc1cccnc1	i	-6*	45*	i	i
COc1ccc(C[C@H]2CN3C(=NC[C@@H]3Cc3ccccc3)N2CCNC(=O)CCC2CCCCC2)cc1	i	i	60*	i	i
NC(=O)c1nsc(C(=O)N(Cc2ccco2)C(C(=O)NC2CCCC2)c2ccc(O)cc2)c1N (configuration not stated)	i	-5*	i	i	i
Cc1ccc(CNC(=O)c2cnc3ccccc3n2)cc1	i	i	i	i	i
COc1cc(NC(=O)c2cc(-c3ccccc3Cl)on2)cc(OC)c1OC	i	i	i	i	i
Cc1c(-n2c(SCC(=O)O)nnc2-c2ccccc2Br)c(=O)n(-c2ccccc2)n1C	i	i	i	i	i
COc1ccc(Cl)cc1C(=O)NCC(c1ccco1)N(C)C (configuration not stated)	i	i	i	i	i
O=C(N/N=C/C(Br)=C/c1ccccc1)c1ccccc1[N+](=O)[O-]	i	i	i	12*	i
CC(=O)Nc1ccc(NC(=O)CSc2nnc(C)c(=O)n2N)cc1	i	i	i	i	i
COc1ccc(CN2CCN(C(=O)c3ccc(F)cc3)CC2)c(OC)c1	i	-6*	i	i	i

Source: PubChem BioAssay (Johns Hopkins Ion Channel Center)
